PTEN del growth = growth suppression of PTEN-null HCT116, primary screen, cell-based, CellTiter-Glo; HCT116 PTEN-null viability, 60 h; hits give low values; actives 1.2% (n = 140,000); viability, % at 10 µM;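 active = viability at or below a set limit, 4 SD under the median of all tested compounds, cut at about 3.7% in these data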;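 note: PTEN knockout HCT116 line with beta catenin targeted HCT116 as companion control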
HUVEC prolif 384 = inhibitors of HUVEC proliferation, primary screen, cell-based, 384-well. CellTiter-Glo luminescence, 72 h; hits give low values. viability, % at 10 µM (by protocol). actives 1.1% (n = 86,000). AID 648, 2007;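 active = viability at or below 30%; inactive = viability above 30%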;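 note: 100% = median luminescence of DMSO-only cell control wells on each plate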
Lung fibro prol = antiproliferative effect on LL 47 fibroblasts – human, LL 47 cells, CellTiter-Glo luminescence, primary screen | AID 719, 2007 | actives 1.1% (n = 85,000) | LL 47 human lung fibroblast viability, ATP luminescence; hits give low values | viability, % at 10 µM;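 active = viability at or below 50% in the single dose screen; inactive = viability above 50%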;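 note: compound exposure lasted 72 h before the ATP readout; 100% = median luminescence of untreated cell-only wells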
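Material: Human LL 47 lung fibroblast cells | Input: 1,150 cells/well | Buffer or medium: IMEM plus 15% FBS | Compound dosing: 0.1% DMSO in all compound wells | Times: Overnight cell rest, 72 h compound treatment at 37 °C | Signal: CellTiter-Glo luminescence measuring cellular ATP | Measure: % viability versus median cells-only luminescence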
bCat KO growth = primary screen for growth suppressors in beta-catenin knockout HCT116 cells (colon tumor, human). actives 1.5% (n = 140,000). HCT116 beta-catenin knockout viability, CellTiter-Glo, 60 h; hits give low values. viability, % at 10 µM;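 active = viability at or under a set limit, the compound median less 4 SD, cut at about 6% in these data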;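 note: 0% = Hyamine 1622 control at 20 µM and 100% = untreated cell control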
H69AR inhibit = proliferation blockers of H69AR lung cancer cells, primary screen, cell-based, human, 86K library. H69AR lung tumor viability, ATP luminescence, 72 h; hits give low values. viability, % at 10 µM. actives 6% (n = 85,000);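 active = viability at or below 40%; inactive = viability above 40%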;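 note: multidrug resistant small cell line overexpressing MRP-1 efflux transporter; 100% = mean luminescence of untreated control wells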
* marks the source's active call; other numbers are inactive results. This is one part of a sample in which hits are shown more often than they occur.

For Cc1ccc(N2CC(C(=O)Nc3cc(C)on3)CC2=O)cc1 (centres undefined) the results were PTEN del growth 87 and bCat KO growth 97.
For N#C/C(=C/c1ccc(N2CCCCCC2)o1)c1ccc(F)cc1 the results were PTEN del growth 33, HUVEC prolif 384 56, Lung fibro prol 11*, bCat KO growth 46 and H69AR inhibit 2.8*.
`C=C(C)COc1ccc(-c2[nH]ncc2Oc2ccccc2OC)c(O)c1` gave PTEN del growth 68, HUVEC prolif 384 50, Lung fibro prol 60, bCat KO growth 89 and H69AR inhibit 1.5*.
Screening CCOC(=O)c1ccc(NC(=O)C2CCCN(S(=O)(=O)c3ccc(F)cc3)C2)cc1 (centres undefined) returned PTEN del growth 14, HUVEC prolif 384 74, Lung fibro prol 94, bCat KO growth 9 and H69AR inhibit 20*.
`O=C(Cc1ccc(Br)cc1)N1CCCCCC1` gave PTEN del growth 95, HUVEC prolif 384 87, Lung fibro prol 102, bCat KO growth 99 and H69AR inhibit 89.
For Cc1cccc(S(=O)(=O)c2c(N)n(/N=C/c3ccccc3)c3nc4ccccc4nc23)c1 the results were PTEN del growth 53, HUVEC prolif 384 99, Lung fibro prol 93, bCat KO growth 53 and H69AR inhibit 44.
Screening Cc1nn(-c2ccccc2)c2c1C(=O)N(c1ccccc1)C(=O)C(C)(C)C2 returned PTEN del growth 91, HUVEC prolif 384 92, Lung fibro prol 94, bCat KO growth 91 and H69AR inhibit 79.
`CCOC(=O)c1cnn(-c2nc(C)nc3sc4c(c23)CCC4)c1N` gave HUVEC prolif 384 68, Lung fibro prol 81 and H69AR inhibit 106.
Screening COCCCN1C(=O)c2[nH]nc(-c3ccccc3O)c2C1c1cccc(Cl)c1 (centres undefined) returned PTEN del growth 25, HUVEC prolif 384 80, Lung fibro prol 65, bCat KO growth 20 and H69AR inhibit 2.9*.
`CCOc1ccc(Cl)cc1CSc1ncn[nH]1` gave PTEN del growth 94 and bCat KO growth 85.
CCOC(=O)CC(Nc1nc(N2CCOCC2)nc(N2CCOCC2)n1)c1ccccc1Cl (centres undefined) was read as PTEN del growth 84, HUVEC prolif 384 98, Lung fibro prol 84, bCat KO growth 91 and H69AR inhibit 89.
Screening O=C(Nc1ccc2c(c1)OCO2)NC1(C(F)(F)F)Oc2ccccc2O1 returned PTEN del growth 87, HUVEC prolif 384 80, Lung fibro prol 93, bCat KO growth 75 and H69AR inhibit 26*.
`O=C1c2cc([N+](=O)[O-])cc3cc([N+](=O)[O-])cc(c23)C(=O)N1c1ccccn1` gave PTEN del growth 6 and bCat KO growth 15.
Screening COc1cccc(/C=N/NC(=O)c2ccc([N+](=O)[O-])cc2Cl)c1O returned PTEN del growth 6 and bCat KO growth 5.6*.
`CCOc1cc2c(cc1C(C)(C)C)NC(=O)CS2` gave PTEN del growth 59, HUVEC prolif 384 78, Lung fibro prol 89, bCat KO growth 57 and H69AR inhibit 37*.
`NS(=O)(=O)c1cccc(NC(=O)Cn2cnc3ccccc3c2=O)c1` gave PTEN del growth 97 and bCat KO growth 95.
O=C(/C=C/NNC(=O)c1ccccc1)c1ccccc1 was read as PTEN del growth 91, HUVEC prolif 384 101, Lung fibro prol 20*, bCat KO growth 87 and H69AR inhibit 87.
CN(C)c1ccc(O)c2c1CC1CC3[C@@H](N(C)C)C(=O)C(C(N)=O)=C(O)[C@]3(O)C(=O)C1=C2O (some centres undefined) was read as PTEN del growth 66, HUVEC prolif 384 93, Lung fibro prol 84, bCat KO growth 71 and H69AR inhibit 35*.
Screening Cc1cc(C)c(NC(=O)c2ccc[n+](Cc3ccc([N+](=O)[O-])cc3)c2)c(C)c1 returned PTEN del growth 100 and bCat KO growth 92.
`COc1ccc(C(CCNCc2ccc(F)cc2)c2ccc(F)cc2)cc1` (centres undefined) gave PTEN del growth 1.2* and bCat KO growth 1.2*.
For CCCCNc1ncnc2c1cnn2-c1ccc(Cl)cc1 the results were PTEN del growth 23, HUVEC prolif 384 60, Lung fibro prol 59, bCat KO growth 19 and H69AR inhibit 19*.
COc1cccc2cc(C(=O)NCc3ccco3)c(=Nc3ccc(C(=O)O)cc3)oc12 was read as PTEN del growth 49, HUVEC prolif 384 78, Lung fibro prol 85, bCat KO growth 67 and H69AR inhibit 12*.
Screening Clc1ccc(-n2ncc3c(N4CCCCCC4)ncnc32)cc1 returned PTEN del growth 98, HUVEC prolif 384 87, Lung fibro prol 103, bCat KO growth 91 and H69AR inhibit 79.
`CCn1c(SCC(=O)Nc2nc(-c3ccc(C)cc3)cs2)nnc1-c1ccccc1O` gave PTEN del growth 19, HUVEC prolif 384 70, Lung fibro prol 97, bCat KO growth 15 and H69AR inhibit 29*.
Screening CCc1c(C)nc2cc(-c3ccc(OC)c(OC)c3)nn2c1N1CCC(C)CC1 returned PTEN del growth 76, HUVEC prolif 384 105, Lung fibro prol 102, bCat KO growth 75 and H69AR inhibit 70.
`CCCN1C(=O)/C(=N\OCC(=O)NC23CC4CC(CC(C4)C2)C3)c2ccccc21` gave PTEN del growth 93 and bCat KO growth 91.
O=C(/C=C\c1ccc2c(c1)OCO2)Nc1nnc(SCC(=O)OCc2ccccc2)s1 was read as PTEN del growth 96 and bCat KO growth 91.
Screening Cc1ccc(-n2nnc3c(SCC(=O)NCC4CCCO4)ncnc32)cc1 (centres undefined) returned PTEN del growth 62, HUVEC prolif 384 86, Lung fibro prol 97, bCat KO growth 62 and H69AR inhibit 86.
`N/C(=N\OC(=O)/C=C/c1ccccc1)c1ccccc1` gave PTEN del growth 99, HUVEC prolif 384 83, Lung fibro prol 105, bCat KO growth 93 and H69AR inhibit 39*.
For COc1cc2cc(C(c3nnnn3C3CCCC3)N3CCCCC3)c(=O)[nH]c2cc1OC (centres undefined) the results were PTEN del growth 98, HUVEC prolif 384 91, Lung fibro prol 95, bCat KO growth 93 and H69AR inhibit 90.
CCOc1cccc2cc(-c3csc(NC(=O)CCC(=O)N4CCC(C)CC4)n3)c(=O)oc12 was read as PTEN del growth 79, HUVEC prolif 384 28*, Lung fibro prol 22*, bCat KO growth 73 and H69AR inhibit 18*.
For CCCc1nc(SCC(=O)N2CCC(Cc3ccccc3)CC2)c2c(=O)n(C)c(=O)n(C)c2n1 the results were PTEN del growth 1.4*, HUVEC prolif 384 3.2*, Lung fibro prol 105, bCat KO growth 8 and H69AR inhibit 42.
Screening O=C(/C=C/c1ccccc1)c1ccc2c3c(cccc13)CC2 returned PTEN del growth 1.8* and bCat KO growth 1.4*.
Screening CCOC(=O)c1ccc(-c2ccc(C3Nc4ccccc4C(=O)N3O)o2)cc1 (centres undefined) returned PTEN del growth 6 and bCat KO growth 5.4*.
